In ChEMBL document CHEMBL4350954, “Identification of Thienopyrimidine Scaffold as an Inhibitor of the ABC Transport Protein ABCC1 (MRP1) and Related Transporters Using a Combined Virtual Screening Approach” (J Med Chem, 2019):

Experiments:
[1] = molecular target: T1, ATP-dependent translocase ABCB1 (Homo sapiens, UniProt P08183); test: Competitive inhibition of ABCB1-mediated calcein-AM transport in human A2780/ADR cells at 0.056 to 0.316 uM by Lineweaver-Burk plot analysis; format: cell-based
In short: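 Kinetic study of calcein AM transport by Lineweaver-Burk analysis. ABCC1 was studied in H69AR cells with calcein AM at 0.25, 0.3, 0.45, 0.6 and 0.8 µM and inhibitor at 0.316, 0.562, 1.00 and 1.78 µM plus a zero control. ABCB1 was studied in A2780/ADR cells with calcein AM at 0.2–0.8 µM and inhibitor at 0.056, 0.100, 0.178 and 0.316 µM plus a zero control.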

[2] = molecular target: T1, ATP-dependent translocase ABCB1; test: Reversal of ABCB1 (unknown origin)-mediated multidrug resistance in MDCK2 cells co-expressing MDR1 (unknown origin) assessed as resistance factor by measuring [GI50(resistant cell line without or with compound)/ GI50(sensitive cell line)] at 1 uM incubated for 72 hrs by MTT assay (reference value: 17); format: cell-based
In short: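 MDR reversal assay with daunorubicin at 10 nM–10 µM, alone or with test compound at 0.5, 1, 5 or 10 µM. Resistant cells were ABCB1-overexpressing A2780/ADR or MDCK II MDR1, with sensitive A2780 or MDCK II cells as comparators. Resistance factor = resistant GI50 / sensitive GI50. EC50 was derived from resistance factors versus modulator concentration. Values are from ≥3 experiments in duplicate ± SEM.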

[3] = molecular target: T1, ATP-dependent translocase ABCB1; test: Inhibition of ABCB1 in human A2780/ADR cells preincubated for 30 mins followed by calcein AM addition and measured at 60 secs time interval by fluorescence assay; format: cell-based
ABCG2 (BCRP) = test: Therapeutic index, ratio of GI50 for MDCK2 cells co-expressing BCRP (unknown origin) to IC50 for ABCG2 (unknown origin) expressed in MDCK2 cells co-expressing BCRP (unknown origin); format: toxicity, cell-based; conditions: dog, read-out: TI
In short: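 Therapeutic ratio = GI50 from the MTT cytotoxicity assay / IC50 from the inhibition assay in the same cell line. The cell lines were H69AR (calcein AM, ABCC1), A2780/ADR (calcein AM, ABCB1) and MDCK II BCRP (pheophorbide A, ABCG2).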

[4] = Growth inhibition of MDCK2 cells co-expressing MRP1 (unknown origin) incubated for 72 hrs by MTT assay; format: cell-based, Canis lupus familiaris, MDCK-II; conditions: dog
In short: (§1)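 MTT-based cytotoxicity assay giving GI50 of the compound alone in each listed parental, selected or transfected cell line.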

[5] = Growth inhibition of MDCK2 cells co-expressing MDR1 (unknown origin) incubated for 72 hrs by MTT assay; format: ADME, cell-based, Canis lupus familiaris, MDCK-II; conditions: dog; in short: as §1

T1 sequence (P08183 whole entry): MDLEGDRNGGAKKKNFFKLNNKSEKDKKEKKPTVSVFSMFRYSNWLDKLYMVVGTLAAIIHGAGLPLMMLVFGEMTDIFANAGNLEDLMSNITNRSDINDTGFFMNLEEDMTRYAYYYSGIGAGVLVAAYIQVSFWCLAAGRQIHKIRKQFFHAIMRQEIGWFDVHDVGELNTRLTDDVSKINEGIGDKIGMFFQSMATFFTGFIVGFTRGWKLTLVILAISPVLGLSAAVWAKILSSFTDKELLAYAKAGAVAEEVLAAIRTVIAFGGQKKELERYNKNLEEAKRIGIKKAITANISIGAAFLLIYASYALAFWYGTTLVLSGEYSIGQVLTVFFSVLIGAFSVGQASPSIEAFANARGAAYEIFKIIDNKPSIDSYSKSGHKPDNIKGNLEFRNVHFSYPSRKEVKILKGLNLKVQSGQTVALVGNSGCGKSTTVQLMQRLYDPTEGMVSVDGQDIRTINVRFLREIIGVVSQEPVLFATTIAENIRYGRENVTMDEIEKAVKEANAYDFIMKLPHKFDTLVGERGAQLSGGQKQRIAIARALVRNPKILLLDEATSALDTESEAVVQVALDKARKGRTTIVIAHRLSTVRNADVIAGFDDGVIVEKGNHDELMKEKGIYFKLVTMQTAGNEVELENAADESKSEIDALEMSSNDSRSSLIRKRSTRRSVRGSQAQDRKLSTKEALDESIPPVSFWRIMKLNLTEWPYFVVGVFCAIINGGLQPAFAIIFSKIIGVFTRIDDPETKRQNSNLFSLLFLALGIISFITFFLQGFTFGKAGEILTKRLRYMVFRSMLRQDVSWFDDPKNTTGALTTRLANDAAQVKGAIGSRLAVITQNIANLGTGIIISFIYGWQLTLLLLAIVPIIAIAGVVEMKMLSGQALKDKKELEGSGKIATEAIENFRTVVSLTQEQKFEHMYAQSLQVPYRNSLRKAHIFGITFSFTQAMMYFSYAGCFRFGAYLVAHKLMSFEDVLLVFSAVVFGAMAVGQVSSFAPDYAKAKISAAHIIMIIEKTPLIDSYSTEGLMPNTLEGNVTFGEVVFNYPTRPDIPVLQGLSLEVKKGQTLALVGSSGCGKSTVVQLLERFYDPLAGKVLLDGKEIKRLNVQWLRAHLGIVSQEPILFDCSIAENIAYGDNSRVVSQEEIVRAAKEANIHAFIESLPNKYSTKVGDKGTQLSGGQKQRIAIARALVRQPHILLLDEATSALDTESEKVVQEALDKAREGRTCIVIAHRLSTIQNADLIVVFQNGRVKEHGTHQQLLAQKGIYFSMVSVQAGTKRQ

inhibition (INH) [1]: Active | RatioGI50 [2]: 4.3 | IC50 [3]: 1.73 µM
Structure (SMILES): CC1CCc2c(sc3nc(-c4cccnc4)nc(N4CCN(C(C(N)=O)c5ccccc5)CC4)c23)C1 (stereo unspecified)
selectivity ratio (ABCG2 (BCRP)): 6.9 | GI50 at 72 h [4]: 42.4 µM | GI50 at 72 h [5]: 25 µM
